Assay: Toxicity liver stage against HepG2, at 10uM
Format: cell-based
Set-up: test concentration 10 uM, cell line HepG2-A16-CD81EGFP
Details: human, HepG2-A16-CD81EGFP cells; read-out: INHIBITION
Procedure, shortened: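 Uninfected HepG2-A16-CD81EGFP cells, 3 × 10^3 per well, 1536-well, plated on prespotted compound at 10 μM final, parasite-free screening media added to match infected plates; puromycin 10 μM positive, DMSO 0.5% negative; run in parallel with 48 h PbLuc assay at 37 °C, 5% CO2; viability by CellTiter-Glo luminescence, normalized to controls.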

Structure (SMILES)	cytotoxicity at 10 µM [%]
CC(C)(C)OC(=O)N1CCN(c2nnc(Br)s2)CC1	10.8
CCOCC(=O)N1CC[C@@H]2O[C@@H](C)C[C@H]2C1	-69.2
Cc1cccc(S(=O)(=O)NCC2CCN(c3cnccn3)CC2)c1	7.99
CC(C)c1noc(CCCC(=O)N2CCN(Cc3cccnc3)CC2)n1	-2.96
Cc1ccc(OCCN(C)Cc2ccc(S(=O)(=O)N(C)C)o2)cc1	-14.8
O=S(=O)(Cc1c(F)cccc1Cl)NCCCN1CCCCCC1	-10
COCC(=O)N1CCC2(CC1)C(=O)N(Cc1cccnc1)CCN2C	0.964
Cc1noc(CCNC(=O)C2CSCN2C(=O)C2CCCC2)n1 (stereo not given)	-45
CNC(=O)CC1c2cccnc2C(=O)N1Cc1ccccc1 (stereo not given)	-2.51
N#Cc1ccc(N2CCC3(CCC(=O)N3CCN3CCCC3)CC2)nc1	-114
Cn1cc(N2C(=O)CC[C@@H]3[C@H]2CCN3CCc2ccccc2)cn1	15.6
Cn1c(Cn2ccnc2)nnc1C1CCCN(CC(C)(C)C)C1 (stereo not given)	3.89
Cc1nn(C)c(Cl)c1C1CCCN1C(=O)c1ccc(N(C)C)nn1 (stereo not given)	-9.01
CNC(=O)[C@@H]1COC[C@H]2CN(C(=O)c3ccc(OC)cc3)C[C@H]21	9.48
COc1ccccc1C1Cn2c(C)cnc2CN1Cc1ccc(C)nc1 (stereo not given)	-3.18
Cc1nccc(NCc2cncc3c2CCN(CC2CCOC2)C3)n1 (stereo not given)	-41.5
CN(Cc1cc2n(n1)CCCN(C(=O)N1CCCC1)C2)Cc1nccs1	-0.63
FC(F)(F)CCN(Cc1ccon1)C1CCCC1	1.87
CCN1CCN(C(=O)COCc2nc(-c3ccncc3)no2)CC1	-8.72
O=C1CC2(CCCC2)C(=O)N1CC(O)COCc1ccccc1F (stereo not given)	0.927
CNC(=O)[C@@H]1[C@@H](c2ccccc2)CN2CCN(Cc3ccccn3)C[C@H]12	8.76
CCOC(=O)CCNC(=O)c1cc(Cl)cc2cccnc12	15

Structure (SMILES)	cytotoxicity at 10 µM [%]
CCOC(=O)[C@]12CCCN(Cc3cccs3)C[C@H]1CN(CC(C)C)C2	10.8
COc1ccccc1[C@@H]1CN(Cc2ccncc2)C[C@H]1C(=O)O	-4.23
CCc1ccc(CN(C)c2ccc(-c3nc(COC)no3)cn2)nc1	-2.68
CSCc1noc(CNC(=O)C2CCN(C(=O)C3CC3)CC2)n1	11.5
CCN(CCO)C(=O)c1cc(Cn2c(C)nc3ccccc32)[nH]n1	8.51
CCc1nnc(CN2CCN(C(=O)c3ccccn3)CC2)o1	3.49
O=C(Cc1ccc(F)c(F)c1)NC1COc2ccccc2C1=O (stereo not given)	4.61
CCC(CC)c1cc(CNC(=O)N2CCCC(c3ncc[nH]3)C2)on1 (stereo not given)	-2.02
CCCn1cnnc1CN(C)C(=O)CCC(=O)Nc1cc(C)ccc1F	16.1
c1cc(CNc2ncc(-c3cnccn3)c([C@@H]3CCCO3)n2)ccn1	8.99
CC(C)N(Cc1ccc(C(=O)O)o1)C(C)C	-1.2
COc1ccccc1C1(C(=O)NCCN2CCOCC2)CCOCC1	-11.6
CCc1ncc(S(C)(=O)=O)c(C2CCCNC2)n1 (stereo not given)	-14.2
O=C(O)c1c[nH]c2cc(NS(=O)(=O)c3cccc(Cl)c3F)ccc12	-10.5
COc1ccc(Cc2ncc3c(n2)CN(C(=O)C(C)(C)C)C3)cc1	-1.1
O=c1[nH][nH]c2cn(-c3ccc(Br)cc3)c(=O)n12	-11.8
Cc1ncnc2c1CCN(C(=O)c1ccsc1)CC2	-0.443
Fc1cccc2[nH]c(CN3CCn4c(nnc4C4CC4)C3)nc12	-5.07
Cn1cc(N2CCC(Nc3ccc4nccnc4n3)C2=O)cn1 (stereo not given)	-2.47
O=C(NC1CC1)C1CCCN1c1ncnc2ccsc12 (stereo not given)	-5.2
CS(=O)(=O)NCC1CCCN(C(=O)COCC(F)(F)F)C1 (stereo not given)	-3.12
CCOCc1nn(CC2CC2)c2c1CN(Cc1ccco1)CC2	2.7

Structure (SMILES)	cytotoxicity at 10 µM [%]
c1coc(CN2CC[C@@H]3O[C@@H](COCC4CCOCC4)CC[C@@H]32)c1	-142
O=C(NCc1ccc(Cl)s1)NCc1nnc2n1CCCCC2	-2.06
CCn1c(C)cc(C(=O)N2C[C@@H](C(=O)O)[C@H](c3ccccc3)C2)c1C	-0.173
CCCn1ncc(C(=O)N2CCN(C(=O)c3ccc[nH]3)CC2)c1C	-151
Cc1nc(O)c2nnn(C[C@H]3CCCN3C(=O)c3ccccc3C)c2n1	-7.36
O=C(Cn1c(=O)n(Cc2ccco2)c2ncccc21)NC1CC1	-6.33
COCCCNC(=O)Nc1cccc(Cl)c1-n1cccn1	1.13
O=C1CCCC2=C1C(c1ccco1)C1C(=O)NN=C1N2 (stereo not given)	2.1
COCCN1CCO[C@@H]2CN(C(=O)COc3ccc(C)cc3)C[C@@H]2C1	-0.572
Cc1nc(N[C@H]2COC[C@@H]2N2CCCC2)c2cnn(C)c2n1	-1.42
Cc1nc(CN2CCN(S(=O)(=O)N3CCOCC3)CC2)oc1C	0.373
Cc1ccc(C(=O)N2CCCC2c2nnc3n2CCCCC3)o1 (stereo not given)	-6.05
CCCn1cc(-c2ccnc(NC3CCc4ccccc43)n2)c(C)n1 (stereo not given)	10.1
O=C(Cc1cccc(F)c1F)N1CCOC(c2cccc(O)c2)C1 (stereo not given)	0.0788
Cc1ccc(CC(=O)N2CSCC2C(=O)N(C)Cc2ccco2)o1 (stereo not given)	-4.32
COC(=O)CNC(=O)c1nc(Cl)sc1C(C)C	1.34
CN(CCCNc1cc(N2CCCC2CO)ncn1)S(C)(=O)=O (stereo not given)	-10.2
Cc1cc(CN2CC[C@H]3C(=O)N(c4ccccc4)CCO[C@H]3C2)no1	-5.59
CCN1CCN(C[C@@H]2CN(c3ncccc3C(F)(F)F)C[C@@H]2CO)CC1	-4.47
O=C(c1ccccc1Cl)N1CCN(CCc2ccccn2)CC1	5.75
Cc1nn(C)c2c(NCCCn3cccn3)nc(C(C)C)nc12	6.67
CC(=O)c1ccc(OCC(=O)NC(C)CCc2ccco2)cc1 (stereo not given)	-9.96

Structure (SMILES)	cytotoxicity at 10 µM [%]
CCC1CN(CC(=O)NCCC#N)CCO1 (stereo not given)	2.28
COc1ccc(-c2cc(CN)nc3ccnn23)cc1	-5.75
Cc1cc(NC(=O)C(C)Nc2cccc(COCc3ccco3)c2)no1 (stereo not given)	-1.42
Cc1csc(N2CCN(Cc3cscn3)CC2C)n1 (stereo not given)	16
CCCC(=O)NCC(Cc1cccc(F)c1)N1CCCC1=O (stereo not given)	-2.91
Cc1noc(-c2ccc(N3CCCC(C(=O)c4nccn4C)C3)nc2)n1 (stereo not given)	-6.58
Cc1cc(CN(CCO)c2ccccc2)on1	-14.7
CCCN1CCCC1c1nc(Cc2ccc(F)cc2)no1 (stereo not given)	-2.74
Fc1ccc(CCC2CCCN(Cc3c[nH]cn3)C2)c(F)c1 (stereo not given)	-6.51
CN1CCC2(C=C(C(=O)N(C)C)c3ccccc32)CC1	-102
Cc1ccoc1C(=O)NCC(c1ccccc1Cl)N1CCOCC1 (stereo not given)	8.21
CCOC(C)c1noc(CN2CCCN(c3ccccn3)CC2)n1 (stereo not given)	-4.05
CC(NC(=O)N1CCN(c2cccs2)CC1)c1ccncc1 (stereo not given)	15.8
NC(=O)N1CCCN(CC(=O)NCCc2c(F)cccc2F)CC1	-5.15
O=C(O)COc1ccc(CN2CCCC(Cc3cccnc3)C2)cc1 (stereo not given)	-4.98
CC(C)(C)c1c[nH]c([C@@H]2COCCN2C2CCNCC2)n1	6.07
CN(C)c1ccc(CNC2(c3ccc(F)cc3)CCOCC2)cc1F	0.937
CCc1ncnc2c1CCN(Cc1nccs1)CC2	6.56
CN1CC[C@@H]2[C@@H](CO[C@H]2CNC(=O)c2nccn2C)C1	-113
O=C(CNC(=O)N1CCc2c([nH]c3ccc(Cl)cc23)C1)NC1CCCC1	-2.91
COc1ccc(C[C@H]2CN(c3cc(OC)ncn3)CC[C@@H]2OC)cc1	50
COCCN1CCCC2(CCN(c3ccsc3)C2=O)C1 (stereo not given)	-79.6

Structure (SMILES)	cytotoxicity at 10 µM [%]
Cc1cnc(N2CCCC3(COCCN(c4nccs4)C3)C2)nc1 (stereo not given)	-112
O=C(NCc1ccccc1OCCO)Nc1ccc2c(c1)CCC2	9.46
Cc1ccc(CNCc2ccc(-n3nc(C)cc3C)nc2)cc1	-0.164
c1cnc(CC2COCCN(C3CCCCC3)C2)cn1 (stereo not given)	0.514
COC(=O)NCCC(=O)NC(C)Cc1ccccc1Br (stereo not given)	-5.29
CCC1=NC2(CCC(C(=O)Nc3ccc(C)nc3)CC2)C(=O)N1C (stereo not given)	8.79
O=C(C1COc2ccccc2O1)N1Cc2cnn(CCO)c2C1 (stereo not given)	-3.12
NC(=O)c1ccc(N2CCN(Cc3ccc(F)cc3Cl)CC2)nn1	62.6
CCc1cc(CN(C)C(=O)CN2CC3(CCNCC3)OC2=O)on1	0.394
FC(F)(F)C1CN(Cc2cccc(-c3ccccn3)c2)CCO1 (stereo not given)	-7.73
O=C1NCCCCC1Sc1n[nH]c(=O)n1C1CC1 (stereo not given)	5.24
CC(C)OC(=O)N1C[C@@H]2CC[C@H]1CN(C(=O)c1ccccn1)C2	0.502
CCc1nc2ccccc2c(=O)n1CC1(O)CCN(C(=O)C(C)C)CC1	-24.3
CC(NC(=O)N1CCN(c2nccs2)CC1)c1nncn1C (stereo not given)	-13.1
O=C(c1ccco1)N1CCC(n2cc(-c3ccsc3)nn2)CC1	1.41
Cc1c(NC(=O)c2ccc(Br)cc2)c(C(=O)N(C)C)nn1C	3.65
CN1C[C@H](c2ccccc2)[C@H]2CN(C(=O)Cc3ccc(O)cc3)CC[C@H]21	8.14
O=C(NCCNS(=O)(=O)c1ccc2c(c1)CCCC2)c1ccoc1	0.743
CNC(=O)CN(C)c1cncc(OCc2ccccc2)n1	1.15
NC(=O)c1csc(C(=O)N2CCCC(n3cccn3)C2)c1 (stereo not given)	-2.77
COc1ncc(C2(O)CCN(Cc3cc(F)cc(F)c3)CC2)c(OC)n1	0.331
CNCc1cn(C[C@H]2C[C@@H]3CCN2C[C@@H]3C(=O)NC2CCCCC2)nn1	1.73
